Data set [1] is described as follows: Cytotoxicity against mouse 3T3-L1 cells transfected with Lenti-PPARgamma-Luc reporter assessed as cell viability at 1 uM incubated for 48 hrs by CCK-8 assay relative to control. It is filed as toxicity, cell-based. The note with it: read-out: Activity. An outline of the steps:
(§1)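 3T3-L1-Lenti-PPARγ-Luc reporter cells (lentivirus-transduced) exposed to alkaloids at a range of concentrations. Viability by CCK-8, absorbance at 450 nm, relative to control, used to set maximum noncytotoxic concentrations. Triplicate.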
(Tetrazolium dyes change colour on reduction, which living cells bring about.)

The test system of data set [2] is 3T3-L1. Briefly: Inhibition of adipogenesis in mouse 3T3-L1 cells assessed as downregulation of PPARgamma relative protein level […] by Western blot analysis. The format is functional, cell-based. An outline of the steps: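 Differentiated 3T3-L1 adipocytes treated with alkaloids at several doses. Lysed in RIPA with PMSF on ice for 30 min. Proteins transferred to PVDF and blocked with 5% skim milk for 2 h at 25 °C. Primary antibody 2 h, HRP secondary 1 h. PPARγ protein level expressed relative to control. n = 3.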
(In general: A western blot detects proteins with antibodies after separation by electrophoresis.)

Data set [3] can be described thus: Cytotoxicity against mouse 3T3-L1 cells transfected with Lenti-PPARgamma-Luc reporter assessed as cell viability at 0.1 uM incubated for 48 hrs by CCK-8 assay relative to control. It is filed as toxicity, cell-based. The note with it: read-out: Activity. An outline of the steps: as §1
Data set [4] in a line: Cytotoxicity against mouse 3T3-L1 cells assessed as cell viability at 5 uM incubated for 48 hrs by CCK-8 assay relative to control. The format is toxicity, cell-based. The settings on record: read-out: Activity. An outline of the steps: (§2)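 3T3-L1 preadipocytes seeded at 1 × 10^3 cells/well and left 12 h, then exposed to alkaloids for 48 h. Viability by CCK-8, absorbance at 450 nm, relative to control. Lovastatin 5 μM included. Mean ± SD, n = 3.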

Data set [5] can be described thus: Cytotoxicity against mouse 3T3-L1 cells transfected with Lenti-PPARgamma-Luc reporter assessed as cell viability at 10 uM incubated for 48 hrs by CCK-8 assay relative to control. It is filed as toxicity, cell-based. The settings on record: read-out: Activity. An outline of the steps:
as §1

A short description of data set [6]: Cytotoxicity against mouse 3T3-L1 cells assessed as cell viability at 1 uM incubated for 48 hrs by CCK-8 assay relative to control. The note with it: read-out: Activity. The format is toxicity, cell-based. An outline of the steps:
as §2

Data set [7] is described as follows: Cytotoxicity against mouse 3T3-L1 cells transfected with Lenti-PPARgamma-Luc reporter assessed as cell viability at 3 uM incubated for 48 hrs by CCK-8 assay relative to control. It is filed as toxicity, cell-based. The note with it: read-out: Activity. An outline of the steps:
as §1

Data set [8] can be described thus: Cytotoxicity against mouse 3T3-L1 cells transfected with Lenti-PPARgamma-Luc reporter assessed as cell viability at 4 uM incubated for 48 hrs by CCK-8 assay relative to control. The format is toxicity, cell-based. The note with it: read-out: Activity. An outline of the steps:
as §1

The nature of data set [9]: Cytotoxicity against mouse 3T3-L1 cells transfected with Lenti-PPARgamma-Luc reporter assessed as cell viability at 7.5 uM incubated for 48 hrs by CCK-8 assay relative to control. It is filed as toxicity, cell-based. The settings on record: read-out: Activity. An outline of the steps: as §1
Data set [10] is described as follows: Cytotoxicity against mouse 3T3-L1 cells assessed as cell viability at 3 uM incubated for 48 hrs by CCK-8 assay relative to control. It is filed as toxicity, cell-based. The settings on record: read-out: Activity. An outline of the steps: as §2
Data set [11] has as its system 3T3-L1. Kind of data set: Anti-adipogenic activity in mouse 3T3-L1 cells transfected with Lenti-PPARgamma-Luc reporter assessed as inhibition of PPARgamma expression by luminescence based microplate reader analysis. It is filed as functional, cell-based.
The nature of data set [12]: Cytotoxicity against mouse 3T3-L1 cells transfected with Lenti-PPARgamma-Luc reporter assessed as cell viability at 2 uM incubated for 48 hrs by CCK-8 assay relative to control. It is filed as toxicity, cell-based. The settings on record: read-out: Activity. An outline of the steps: as §1
The nature of data set [13]: Cytotoxicity against mouse 3T3-L1 cells assessed as cell viability at 10 uM incubated for 48 hrs by CCK-8 assay relative to control. It is filed as toxicity, cell-based. The note with it: read-out: Activity. An outline of the steps:
as §2

The nature of data set [14]: Cytotoxicity against mouse 3T3-L1 cells transfected with Lenti-PPARgamma-Luc reporter assessed as cell viability at 5 uM incubated for 48 hrs by CCK-8 assay relative to control. The format is toxicity, cell-based. The settings on record: read-out: Activity. An outline of the steps:
as §1

Data set [15] relates to 3T3-L1. Kind of data set: Anti-adipogenic activity in mouse 3T3-L1 preadipocytes assessed as inhibition of lipid accumulation incubated for 6 days by Nile Red staining based fluorescence microscopic analysis. The format is functional, cell-based. The note with it: time 6.0 day.
Data set [16] can be described thus: Cytotoxicity against mouse 3T3-L1 cells assessed as cell viability at 7.5 uM incubated for 48 hrs by CCK-8 assay relative to control. The format is toxicity, cell-based. The note with it: read-out: Activity. An outline of the steps:
as §2

Data set [17] can be described thus: Cytotoxicity against mouse 3T3-L1 cells transfected with Lenti-PPARgamma-Luc reporter assessed as cell viability at 20 uM incubated for 48 hrs by CCK-8 assay relative to control. It is filed as toxicity, cell-based. The note with it: read-out: Activity. An outline of the steps:
as §1

Data set [18] is described as follows: Cytotoxicity against mouse 3T3-L1 cells assessed as cell viability at 20 uM incubated for 48 hrs by CCK-8 assay relative to control. It is filed as toxicity, cell-based. The settings on record: read-out: Activity. An outline of the steps: as §2
The nature of data set [19]: Cytotoxicity against mouse 3T3-L1 cells assessed as cell viability at 15 uM incubated for 48 hrs by CCK-8 assay relative to control. It is filed as toxicity, cell-based. The note with it: read-out: Activity. An outline of the steps:
as §2

The nature of data set [20]: Cytotoxicity against mouse 3T3-L1 cells transfected with Lenti-PPARgamma-Luc reporter assessed as cell viability at 30 uM incubated for 48 hrs by CCK-8 assay relative to control. The format is toxicity, cell-based. The note with it: read-out: Activity. An outline of the steps: as §1
The nature of data set [21]: Cytotoxicity against mouse 3T3-L1 cells assessed as cell viability at 25 uM incubated for 48 hrs by CCK-8 assay relative to control. The format is toxicity, cell-based. The note with it: read-out: Activity. An outline of the steps: as §2
Data set [22] in a line: Cytotoxicity against mouse 3T3-L1 cells transfected with Lenti-PPARgamma-Luc reporter assessed as cell viability at 25 uM incubated for 48 hrs by CCK-8 assay relative to control. It is filed as toxicity, cell-based. The settings on record: read-out: Activity. An outline of the steps:
as §1

The nature of data set [23]: Cytotoxicity against mouse 3T3-L1 cells transfected with Lenti-PPARgamma-Luc reporter assessed as cell viability at 15 uM incubated for 48 hrs by CCK-8 assay relative to control. The format is toxicity, cell-based. The settings on record: read-out: Activity. An outline of the steps: as §1
Data set [24] can be described thus: Cytotoxicity against mouse 3T3-L1 cells assessed as cell viability at 100 uM incubated for 48 hrs by CCK-8 assay relative to control. The settings on record: read-out: Activity. The format is toxicity, cell-based. An outline of the steps: as §2
Data set [25] can be described thus: Cytotoxicity against mouse 3T3-L1 cells assessed as cell viability at 50 uM incubated for 48 hrs by CCK-8 assay relative to control. The settings on record: read-out: Activity. It is filed as toxicity, cell-based. An outline of the steps:
as §2

Active and inactive are the calls of the source. The rule behind the calls is not given here.

Usually IC50 stands for the midpoint of a concentration-inhibition curve. Take `C=C(c1ccc(O)c(Oc2cc3c(cc2OC)CCN(C)[C@@H]3Cc2ccc(OC)cc2)c1)[C@H]1c2cc(OC)c(OC)cc2CCN1C`: the viability at 48 h, 1 µM in [1] and in data set [6] was > 80% each time. For the same molecule, the inhibition entry with 3T3-L1 [2] is “Active”. Besides, the viability at 48 h, 0.1 µM in [3] is > 80%. Moreover, the viability at 48 h, 5 µM in [4] and in data set [14] was > 80% each time. The viability at 48 h, 10 µM in data set [5] and in data set [13] was < 80% in each case. Further, the viability at 48 h, 3 µM in data set [7] and in data set [10] was > 80% in each case. Also, in data set [8], the viability at 48 h, 4 µM is > 80%. Also, the viability at 48 h, 7.5 µM in [9] and in data set [16] was < 80% each time. Moreover, the Activity result with 3T3-L1 [11] and in the data set with 3T3-L1 [15] was “Dose-Dependent Effect” each time. Also, in the data set with 3T3-L1 [11], the 50% inhibitory concentration (IC50) came out at 4.6 µM. The viability at 48 h, 2 µM in data set [12] was > 80%.

For `COc1cc2c(cc1OC)[C@@H](Cc1ccc(O)c(Oc3cc4c(cc3OC)CCN(C)[C@@H]4Cc3ccc(O)cc3)c1)N(C)CC2`, the viability at 48 h, 1 µM in [1] was > 80%. The inhibition result in the data set with 3T3-L1 [2] was “Active”. Also, the viability at 48 h, 0.1 µM in data set [3] is > 80%. Also, the viability at 48 h, 5 µM in [4] and in data set [14] was > 80% in each case. Moreover, the viability at 48 h, 10 µM in [5] and in data set [13] was > 80% in each case. For the same molecule, the viability at 48 h, 20 µM was < 80% in data set [17] and > 80% in data set [18]. Also, the viability at 48 h, 15 µM in data set [19] and in data set [23] was > 80% each time. The Activity result in the data set with 3T3-L1 [11] and in the data set on 3T3-L1 [15] was “Dose-Dependent Effect” each time. Besides, in data set [20], the viability at 48 h, 30 µM was < 80%. For the same molecule, the viability at 48 h, 25 µM in data set [21] and in data set [22] was < 80% each time.

With `COc1ccc(C[C@@H]2c3cc(Oc4cc(C[C@H]5c6cc(OC)c(OC)cc6CCN5C)ccc4O)c(OC)cc3CCN2C)cc1`, the viability at 48 h, 1 µM in data set [1] and in data set [6] was > 80% in each case. Also, the inhibition entry in the data set with 3T3-L1 [2] was “Active”. The viability at 48 h, 0.1 µM in [3] was > 80%. Moreover, the viability at 48 h, 5 µM in [4] and in data set [14] was > 80% throughout. Also, the viability at 48 h, 10 µM in data set [5] and in [13] was < 80% throughout. The viability at 48 h, 3 µM in [7] and in [10] was > 80% throughout. Besides, in data set [8], the viability at 48 h, 4 µM is > 80%. Also, the viability at 48 h, 7.5 µM in data set [9] and in [16] was < 80% each time. In [19], the viability at 48 h, 15 µM is > 80%. For the same molecule, the Activity entry in the data set with 3T3-L1 [11] and in the data set on 3T3-L1 [15] was “Dose-Dependent Effect” in each case. Besides, in the data set on 3T3-L1 [11], the IC50 turned out to be 4.5 µM. Also, the viability at 48 h, 2 µM in data set [12] was > 80%.

As to `COc1cc2c(cc1O)[C@@H](Cc1ccc(O)c(Oc3cc4c(cc3OC)CCN(C)[C@@H]4Cc3ccc(O)cc3)c1)N(C)CC2`, the viability at 48 h, 1 µM in [1] is > 80%. Also, the inhibition result in the data set with 3T3-L1 [2] was “Active”. The viability at 48 h, 0.1 µM in data set [3] is > 80%. The viability at 48 h, 5 µM in data set [4] and in data set [14] was > 80% in each case. The viability at 48 h, 10 µM in data set [5] and in data set [13] was > 80% throughout. In addition, the viability at 48 h, 20 µM in data set [17] and in data set [18] was > 80% each time. Moreover, the viability at 48 h, 15 µM in data set [19] and in [23] was > 80% throughout. The Activity result with 3T3-L1 [11] and in the data set on 3T3-L1 [15] was “Dose-Dependent Effect” in each case. In addition, in [20], the viability at 48 h, 30 µM is < 80%. Besides, the viability at 48 h, 25 µM in [21] and in data set [22] was < 80% each time.

Consider `COc1cc2c(cc1O)C(Cc1ccc(O)c(-c3c(O)c(OC)cc4c3C(Cc3ccc(O)cc3)N(C)CC4)c1)N(C)CC2` (configuration not stated), for which the viability at 48 h, 100 µM in [24] is > 80%. Moreover, the viability at 48 h, 5 µM in data set [4] is > 80%. In data set [25], the viability at 48 h, 50 µM was > 80%. Moreover, in [13], the viability at 48 h, 10 µM was > 80%. Also, the viability at 48 h, 25 µM in data set [21] was > 80%.

Values taken from ChEMBL document CHEMBL5385940 (J Nat Prod, 2024).
